# Results: ChEMBL document CHEMBL1121739, “Inhibition of human acrosin by monosaccharides and related compounds: structure-activity relationships” (J Med Chem, 1981)
# Target: Acrosin (Homo sapiens) (UniProt P10323)
# Assay: Compound was tested for inhibition of Human acrosin by aldoses
# Conditions: not given
# Procedure, shortened: (§1)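 Homologous aldoses or ketoses of different carbon chain lengths were each tested at 100 mM against purified human α-acrosin. The enzyme was preincubated with sugar for 5 min at ambient temperature, pH 7.5, with 3×10^-4 M BAPA as substrate and hydrolysis read spectrophotometrically at 253 nm. Results are % inhibition of control activity, as mean ± SE with n given.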
# Chain of Acrosin (Homo sapiens) (P10323 20-42 limits assumed): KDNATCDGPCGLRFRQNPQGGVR
# Chain of Acrosin (Homo sapiens) (P10323 43-343 limits assumed): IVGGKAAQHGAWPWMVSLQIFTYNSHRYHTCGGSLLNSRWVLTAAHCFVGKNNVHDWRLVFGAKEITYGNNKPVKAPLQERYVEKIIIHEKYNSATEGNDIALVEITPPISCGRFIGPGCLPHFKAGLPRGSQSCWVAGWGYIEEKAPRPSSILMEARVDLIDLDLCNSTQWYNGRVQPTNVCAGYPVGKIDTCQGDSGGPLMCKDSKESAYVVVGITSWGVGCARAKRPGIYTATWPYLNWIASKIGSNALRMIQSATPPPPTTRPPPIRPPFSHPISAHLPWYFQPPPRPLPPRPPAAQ
row,inhibition,SMILES
1,48%,OC[C@H]1OC(O)[C@@H](O)[C@@H](O)[C@@H]1O (some centres undefined)
2,36%,OC1OC[C@@H](O)[C@@H](O)[C@@H]1O (some centres undefined)
3,40%,O=CC(O)C(O)CO (centres undefined)

# Target: Acrosin (Homo sapiens) (UniProt P10323)
# Assay: Compound was tested for inhibition of Human acrosin by aldopentoses
# Parameters: concentration or dose not given beside the values
# Conditions: concentration not given here
# Procedure, shortened: (§2)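 Purified human α-acrosin (acetic acid extract of frozen sperm, then Sephadex G-150 and CM-cellulose). Sugar at 200 mM was preincubated with enzyme for 5 min at ambient temperature in 50 mM sodium phosphate, pH 7.5. The reaction was started with 5×10^-5 M BAEE or 3×10^-4 M BAPA and followed at 253 nm. Results are % inhibition of the no-inhibitor control rate, as mean ± SE.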
row,inhibition,SMILES
1,65%,OC1OC[C@H](O)[C@H](O)[C@H]1O (some centres undefined)
2,37%,O=C[C@H](O)[C@@H](O)[C@H](O)CO
3,40%,OC1OC[C@H](O)[C@@H](O)[C@@H]1O (some centres undefined)
4,50%,OC1OC[C@@H](O)[C@@H](O)[C@@H]1O (some centres undefined)
5,65%,OC[C@H]1O[C@H](O)[C@H](O)[C@@H]1O
6,35%,O[C@@H]1[C@H](O)[C@@H](O)OC[C@H]1O (stereo in doubt; form 2)
7,50%,O[C@@H]1[C@H](O)[C@@H](O)OC[C@H]1O (stereo in doubt; form 1)

# Target: Acrosin (Homo sapiens) (UniProt P10323)
# Assay: Compound was tested for inhibition of Human acrosin by aldohexoses
# Parameters: concentration or dose not given beside the values
# Conditions: concentration not given here
# Procedure, shortened: as §2
row,inhibition,SMILES
1,34%,OC[C@H]1O[C@@H](O)[C@H](O)[C@@H](O)[C@H]1O (stereo in doubt; form 1)
2,62%,C[C@H]1OC(O)[C@H](O)[C@@H](O)[C@H]1O (some centres undefined)
3,60%,OC[C@H]1OC(O)[C@@H](O)[C@@H](O)[C@@H]1O (some centres undefined)
4,0%,OC[C@H]1OC(O)[C@H](O)[C@H](O)[C@H]1O (some centres undefined)
5,12%,OC[C@H]1O[C@@H](O)[C@H](O)[C@@H](O)[C@H]1O (stereo in doubt; form 2)
6,0%,OC[C@@H]1OC(O)[C@@H](O)[C@H](O)[C@H]1O (some centres undefined)
7,20%,C[C@H](O)[C@@H](O)[C@@H](O)[C@H](O)C=O
8,28%,OC[C@H]1OC(O)[C@H](O)[C@@H](O)[C@@H]1O (some centres undefined)

# Target: Acrosin (Homo sapiens) (UniProt P10323)
# Assay: Compound was tested for inhibition of Human acrosin by polyols
# Conditions: concentration not given here
row,inhibition,SMILES
1,29%,OC[C@@H](O)[C@@H](O)[C@H](O)[C@H](O)CO
2,28%,OCC(O)CO
3,38%,OC[C@@H](O)[C@@H](O)[C@H](O)[C@@H](O)CO
4,30%,O[C@H]1[C@H](O)[C@@H](O)[C@H](O)[C@@H](O)[C@H]1O

# Target: Acrosin (Homo sapiens) (UniProt P10323)
# Assay: Compound was tested for inhibition of Human acrosin by ketohexoses
# Conditions: concentration not given here
# Procedure, shortened: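 Purified human α-acrosin from acetic acid extracts of frozen sperm, run through Sephadex G-150 and CM-cellulose. Sugars at 200 mM were preincubated with the enzyme for 5 min at ambient temperature in 50 mM sodium phosphate, pH 7.5. Reaction started with 5×10^-5 M BAEE or 3×10^-4 M BAPA; hydrolysis followed at 253 nm. Percent inhibition versus inhibitor-free control, mean ± SE of 3–6 determinations.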
row,SMILES,inhibition
1,O=C(CO)[C@@H](O)[C@H](O)[C@H](O)CO,66%
2,O=P(O)(O)OC[C@H]1O[C@](O)(CO)[C@@H](O)[C@@H]1O,32%
3,OCC1(O)OCC(O)C(O)C1O (centres undefined),58%
4,O=C(CO)C(O)C(O)C(O)CO (centres undefined),18%

# Target: Acrosin (Homo sapiens) (UniProt P10323)
# Assay: Compound was tested for inhibition of Human acrosin by phosphorylated monosaccharides
# Parameters: concentration or dose not given beside the values
# Conditions: concentration not given here
# Procedure, shortened: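 Phosphorylated sugars, as barium salts in the D configuration, were tested at 100 mM, limited by solubility; the parent sugars were also run at 100 mM. Each was preincubated 5 min with purified human α-acrosin before adding BAEE or BAPA. The spectrophotometric 253 nm assay measured % inhibition relative to a no-inhibitor control.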
row,inhibition,SMILES
1,0%,O=C[C@H](O)[C@@H](O)[C@@H](O)[C@H](O)CO
2,7%,O=P(O)(O)OC[C@H]1O[C@](O)(CO)[C@@H](O)[C@@H]1O
3,3%,O=P(O)(O)OC1O[C@H](CO)[C@H](O)[C@H](O)[C@H]1O (some centres undefined)
4,45%,OC[C@H]1O[C@H](O)[C@H](O)[C@@H]1O
5,18%,O=P(O)(O)OC[C@H]1OC(O)(COP(=O)(O)O)[C@@H](O)[C@@H]1O (some centres undefined)
6,15%,O=P(O)(O)OC[C@H]1O[C@H](O)[C@H](O)[C@@H]1O
7,9%,O=P(O)(O)OC[C@@]1(O)O[C@H](CO)[C@@H](O)[C@@H]1O
8,10%,O=P(O)(O)OC[C@H]1OC(O)[C@H](O)[C@@H](O)[C@H]1O (some centres undefined)

row,SMILES,inhibition
1,O=C(CO)[C@@H](O)[C@H](O)[C@H](O)CO,46%

# Target: Acrosin (Homo sapiens) (UniProt P10323)
# Assay: Compound was tested for inhibition of Human acrosin by ketoses
# Conditions: concentration not given here
# Procedure, shortened: as §1
row,inhibition,SMILES
1,15%,O=C(CO)CO
2,41%,OC[C@H]1OC(O)(CO)[C@@H](O)[C@@H](O)[C@@H]1O (some centres undefined)
3,38%,O=C(CO)C(O)C(O)CO (centres undefined)

row,SMILES,inhibition
1,O=C(CO)[C@@H](O)[C@H](O)[C@H](O)CO,47%
